Source: PubChem
S1P4 antag – S1P4 receptor antagonists, primary screen, cell-based. AID 1510, 2009. S1P4-expressing cells, antagonist mode, reporter read-out. inhibition, % at 4.98 µM. 220,000 tested, 0.26% active. Sphingosine 1-phosphate receptor 4 (Homo sapiens), O95977; in the data active = inhibition above about 29%
S1P3 antag – S1P3 receptor antagonists, primary screen, cell-based; AID 485, 2006; inhibition, % at 4.98 µM; 170,000 tested, 0.27% active; CHO S1P3 NFAT-BLA reporter, FRET fluorescence, antagonist mode; Sphingosine 1-phosphate receptor 3 (Homo sapiens), Q99500;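 active = inhibition above the plate cutoff, the mean inhibition of test wells on that plate plus 3 SD, cut at about 28% in these data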;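 note: cells challenged with S1P at its EC80 of 0.8 µM; blue over green emission ratio from cleaved BLA substrate after 4 h stimulation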
Target sequence (Q99500 whole entry, looked up): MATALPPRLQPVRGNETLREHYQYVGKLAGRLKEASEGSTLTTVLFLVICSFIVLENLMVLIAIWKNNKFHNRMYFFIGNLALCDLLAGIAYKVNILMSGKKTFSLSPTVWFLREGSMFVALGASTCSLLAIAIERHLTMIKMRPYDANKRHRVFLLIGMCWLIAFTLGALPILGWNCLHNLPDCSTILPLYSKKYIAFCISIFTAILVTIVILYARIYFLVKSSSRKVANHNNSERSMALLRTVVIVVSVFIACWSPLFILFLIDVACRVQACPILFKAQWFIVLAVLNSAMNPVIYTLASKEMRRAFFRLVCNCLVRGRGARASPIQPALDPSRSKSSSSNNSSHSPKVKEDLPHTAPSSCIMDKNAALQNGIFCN
MDM2 E3 inh – MDM2-luciferase reporter signal enhancers, primary screen, MDM2 E3 ligase inhibitor project, cell-based, luminescence, 1536-well; signal enhancement, % at 5 µM; E3 ubiquitin-protein ligase Mdm2 (Homo sapiens), Q00987; 210,000 tested, 0.11% active; cell-based MDM2 ubiquitination luciferase reporter, 2 h; 0 = plate control, 100 = twice control, blank-subtracted;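 active = signal enhancement of 30% or more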;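 note: luminescence tracks abundance of the self-degrading MDM2-luciferase fusion protein; higher signal means inhibition of MDM2 E3 ligase activity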
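Assay system: stable mammalian line carrying autodegrading MDM2–luciferase fusion reporter; amount: 2000 cells seeded into each well; buffer or medium: DMEM; benchmarks: plate control and blank wells; signal: luciferase luminescence; timing: 2 h compound exposure at 37 °C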
S1P4 agonist – S1P4 receptor agonists, primary screen, cell-based; S1P4-expressing cell line, agonist reporter assay; activation, % at 4.98 µM; 220,000 tested, 0.35% active; in the data active = activation above about 11%
L major viab – Leishmania major promastigote growth inhibition, primary screen. inhibition, % at 10 µM. Leishmania major promastigotes, resazurin fluorescence viability. 200,000 tested, 9% active; in the data active = inhibition above about 50%;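 note: promastigotes grown with compound for 44 hours at 28 °C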
Hits are given with their value; – = inactive; · = no result shown. The entries come from a sample that favours hits as a whole.

SMILES | S1P4 antag | S1P3 antag | MDM2 E3 inh | S1P4 agonist | L major viab
CC1CCN(S(=O)(=O)c2ccc(Cl)cc2Br)CC1 | – | – | – | – | –
Cc1[nH]c2ccc(F)cc2c1CCN(Cc1cccnc1)C(=S)Nc1ccc(F)cc1 | – | – | – | – | 100
CCOC(=O)N1CCN(S(=O)(=O)c2cc(OCC(=O)NC3CCCCC3)c(C)cc2Cl)CC1 | – | · | – | – | 64
COc1ccc(C(=S)N2CCN(C)CC2)cc1 | – | · | – | – | 84.5
Cc1cc(C)n2nc(SCCOc3ccccc3F)nc2n1 | – | – | – | – | –
Cc1ccc(C2(CCNCc3ccc(N(C)C)cc3)CCOC(C(C)C)C2)cc1 (stereo not given) | – | – | – | – | 100.0
O=C(/C=C/c1ccccc1)NC(NC(=S)Nc1cc(Cl)ccc1Cl)C(Cl)(Cl)Cl (stereo not given) | – | · | – | – | 99
CC(C)CC(c1nnnn1Cc1cccs1)N1CCN(c2nc3ccccc3s2)CC1 (stereo not given) | – | · | – | – | 98
Cc1cc(C)c(-n2nnnc2SCC(=O)c2cc3ccccc3o2)c(C)c1 | – | – | – | – | ·
Cn1cc(-c2ccccc2C(N)=O)c(=O)c2ccccc21 | – | – | – | – | –
Cn1c(Cn2c(=O)sc3ccccc32)nnc1SCC(=O)Nc1ccccc1F | – | 99.1 | – | – | –
CN1CCC(N(C)C(=O)/C=C/c2cn(-c3ccccc3)nc2-c2cccs2)CC1 | – | – | – | – | 101
Cc1cc2nc(-c3ccc(SCC(=O)N4CCN(C(=O)c5ccco5)CC4)nc3)[nH]c2cc1C | – | · | – | – | –
Cc1nc(N)sc1C(=O)N/N=C/c1ccc([N+](=O)[O-])cc1 | – | – | – | – | ·
COC(=O)c1ccccc1NC(=S)N1CCN(C2CCCCC2)CC1 | – | – | – | – | –
COc1cccc(C2CC(c3ccc(Cl)cc3)Nc3nc(N)nn32)c1 (stereo not given) | – | – | – | – | –
Cc1ccc(C)c(/C=C/C(=O)c2ccccc(=O)c2O)c1 | – | – | – | – | 99
Cc1ccc(S(=O)(=O)N2CCOCC2)cc1NC(=O)CSc1nccn1C | – | – | – | – | –
CCCN1C(=O)c2cccc3c(N4CCCCC4)ccc(c23)C1=O | – | – | – | – | 73
Cc1ccc2nc(-c3ccc(SCC(=O)Nc4nc(C)cs4)nc3)[nH]c2c1 | – | – | – | – | 53.2
COc1ccc(/C=C/c2cc(C(F)(F)F)on2)cc1 | – | – | – | – | ·
CCN(CC)C(=O)CSc1nc2ccc(NC(=O)CSc3nccn3C)cc2s1 | – | – | – | – | –
Cc1ccc(C)c(Cn2c(O)c(N=NC(=S)Nc3ccccc3F)c3ccccc32)c1 | – | – | – | – | 95.8
O=C(c1ccc2c3c(cccc13)CC2)C1CCCN(Cc2ccncc2)C1 (stereo not given) | – | – | – | – | 97.0
O=C(N/N=C/c1cc(Cl)cc(Cl)c1O)c1ccncc1 | – | – | – | – | ·
SMILES | S1P4 antag | S1P3 antag | MDM2 E3 inh | S1P4 agonist | L major viab
COc1cc([C@H]2[C@@H]3CCCC[C@]3(O)CCN2Cc2ccccc2F)ccc1O | – | – | – | – | –
COCCN(C(=S)Nc1cccc(C)c1)C(C)c1cccnc1 (stereo not given) | – | – | · | – | 64
CC/C(O)=C1\C(=O)CC(c2ccccc2)CC1=NC(C)C (stereo not given) | – | – | – | – | 59
O=C(CCc1c[nH]c2ccccc12)N1CCN(c2ccc(O)cc2)CC1 | – | – | – | – | –
COC(=O)c1ccc(C(NC(=O)OCc2ccccc2)/C(F)=C/[C@@H](C)C(=O)NCc2ccc(OC)c(OC)c2)cc1 (stereo not given in full) | – | – | · | – | –
COc1ccccc1/C=C/C(=O)NC(=S)Nc1ccc(S(=O)(=O)N(C)c2ccccc2)cc1 | – | · | – | – | 62
O=C(COC(=O)c1ccc2ccccc2c1O)NCC(F)(F)F | – | – | – | – | ·
